Data: ChEMBL document CHEMBL1129345, “Synthesis and potent anti-HIV-1 activity of novel 6-benzyluracil analogues of 1-[(2-hydroxyethoxy)methyl]-6-(phenylthio)thymine” (1996)

Experiments:
Format in all cases: functional
[1] = tested on: Human immunodeficiency virus 1; assay: Effective dose of compound required to inhibit 50% of HIV-1 antigen production in MT-4 cultures.; conditions: read-out: ED50 (the source's name)
Outline: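 MT-4 cells were infected with HIV-1 HTLV-IIIB (0.005 MOI) for 2 h and washed. They were then added 1:10 to uninfected MT-4 cells preincubated with compound for 2 h in RPMI 1640 with 10% heat-inactivated FCS. Cultures were kept with compound for 6 days, and supernatant HIV-1 antigen was measured by ELISA. ED50 (50% antigen reduction) is the mean of three independent determinations.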

MT4 [2] = assay: Cytotoxic dose required to reduce the proliferation of normal uninfected MT-4 cells; conditions: Homo sapiens, read-out: CD50 (the source's name)
Outline: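 Proliferation of uninfected MT-4 cells measured by MTT assay over a range of compound concentrations. A 30% inhibition of growth versus control cultures was counted as significant. CD50 is the concentration giving 50% reduction in proliferation, reported as the mean of three independent determinations.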

MT4 [3] = assay: Selectivity index is the ratio between CD50 and ED50
Outline: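 Selectivity index computed as CD50 (MTT proliferation assay in uninfected MT-4 cells) divided by ED50 (HIV-1 antigen ELISA in HTLV-IIIB-infected MT-4 cultures, 6 days). Both values are means of three independent determinations.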

Compound | EC50 [1] | CC50 (MT4 [2]) | SI (MT4 [3])
CCc1c(Cc2ccccc2)n([C@@H]2CC[C@@H](CO)O2)c(=O)[nH]c1=O | 0.5 µM | 1 µM | 2
CCc1c(Cc2ccccc2)n([C@H]2CC[C@@H](CO)O2)c(=O)[nH]c1=O | 37 µM | 52 µM | 1.4
CCSCn1c(Cc2ccccc2)c(CC)c(=O)[nH]c1=O | 0.04 µM | 37 µM | 925
CCOCn1c(Cc2cc(C)cc(C)c2)c(CC)c(=O)[nH]c1=O | 0.004 µM | 100 µM | 25000
CCSCn1c(Cc2cc(C)cc(C)c2)c(CC)c(=O)[nH]c1=O | 0.004 µM | 68 µM | 17000
CCc1c(Cc2ccccc2)n(C(C)OC)c(=O)[nH]c1=O (stereo not drawn) | > 100 µM | – | –
CCSCn1c(Cc2ccccc2)c(C(C)C)c(=O)[nH]c1=O | 0.006 µM | 37 µM | 6200
CSCn1c(Cc2ccccc2)c(C(C)C)c(=O)[nH]c1=O | 0.02 µM | 37 µM | 1850
CCOCn1c(Cc2ccccc2)c(CC)c(=O)[nH]c1=O | 0.041 µM | – | –
CCc1c(Cc2cc(C)cc(C)c2)n(CSC)c(=O)[nH]c1=O | 0.05 µM | 52 µM | 1040
CCOC(C)n1c(Cc2ccccc2)c(CC)c(=O)[nH]c1=O (stereo not drawn) | > 100 µM | – | –
CCc1c(Cc2ccccc2)n(C(C)OCCO)c(=O)[nH]c1=O (stereo not drawn) | > 100 µM | – | –
CCc1c(Cc2cc(C)cc(C)c2)n(C(C)OC)c(=O)[nH]c1=O (stereo not drawn) | 2 µM | 100 µM | 50
CCc1c(Cc2ccccc2)n(CSC)c(=O)[nH]c1=O | 0.002 µM | 32 µM | 16000
CCOC(CC)n1c(Cc2cc(C)cc(C)c2)c(CC)c(=O)[nH]c1=O (stereo not drawn) | 15 µM | 130 µM | 8.7
CCOCn1c(Cc2ccccc2)c(C(C)C)c(=O)[nH]c1=O [EMIVIRINE] | 0.005 µM | 141 µM | 28000
Cc1cn([C@H]2C[C@H](N=[N+]=[N-])[C@@H](CO)O2)c(=O)[nH]c1=O [ZIDOVUDINE] | 0.04 µM | 52 µM | 1300
